Experimental data published in ChEMBL document CHEMBL1153576, “Novel ureas and thioureas of 15-membered azalides with antibacterial activity against key respiratory pathogens” (Eur J Med Chem, 2009).
In brackets after ≈: the same amount, converted by molar mass.

Tests used:
Type in all cases: functional
Staphylococcus aureus = assay: Antibacterial activity against Staphylococcus aureus ATCC 29213 after 16 to 22 hrs by broth microdilution method
Outline: (§1)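 Broth microdilution per the CLSI approved standard (sixth edition), using two-fold serial dilutions of compound in Mueller–Hinton broth. Stocks at 5 mg/ml in DMF. Inoculum came from a direct colony suspension adjusted by turbidity to about 5 × 10⁴ CFU/well final. Trays were incubated at 35 °C for 16–22 h. MIC is the lowest concentration completely inhibiting growth (99% inhibition).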

Streptococcus pyogenes [1] = assay: Antibacterial activity against erythromycin-susceptible Streptococcus pyogenes after 16 to 22 hrs by broth microdilution method
Outline: (§2)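 Streptococci tested by CLSI broth microdilution in Mueller–Hinton broth with 5% horse serum, using two-fold serial dilutions. Compounds were dissolved in DMF at 5 mg/ml (stock). Inoculum was a turbidity-adjusted direct colony suspension giving about 5 × 10⁴ CFU/well. Trays were held at 35 °C for 16–22 h. MIC is the lowest concentration completely inhibiting growth (99%).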

Streptococcus pneumoniae [2] = assay: Antibacterial activity against constitutive macrolide-lincosamide-streptogramin-resistant Streptococcus pneumoniae after 16 to 22 hrs by broth microdilution method
Outline: (§3)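 Two-fold serial dilutions in microdilution trays, following the CLSI dilution standard for aerobic bacteria. Medium was Mueller–Hinton broth with 5% horse serum for streptococci. Stocks were made at 5 mg/ml in DMF. Inoculum came from a direct colony suspension adjusted by turbidity to about 5 × 10⁴ CFU/well final. Incubation was at 35 °C for 16–22 h. MIC is the lowest concentration completely inhibiting growth (99% inhibition).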

Moraxella catarrhalis = assay: Antibacterial activity against Moraxella catarrhalis ATCC 23246 after 16 to 22 hrs by broth dilution method; outline: as §1
Escherichia coli = assay: Antibacterial activity against Escherichia coli ATCC 25922 after 16 to 22 hrs by broth dilution method; outline: as §1
Streptococcus pyogenes [3] = assay: Antibacterial activity against inducible macrolide-lincosamide-streptogramin-resistant Streptococcus pyogenes 16 to 22 hrs by broth microdilution method; outline: as §3
Streptococcus pneumoniae [4] = assay: Antibacterial activity against efflux-mediated macrolide-resistant Streptococcus pneumoniae after 16 to 22 hrs by broth microdilution method; outline: as §3
Streptococcus pneumoniae [5] = assay: Antibacterial activity against erythromycin-susceptible Streptococcus pneumoniae after 16 to 22 hrs by broth microdilution method; outline: as §2
Enterococcus faecalis = assay: Antibacterial activity against Enterococcus faecalis ATCC 29212 after 16 to 22 hrs by broth dilution method; outline: as §1
Haemophilus influenzae = assay: Antibacterial activity against Haemophilus influenzae ATCC 49247 after 16 to 22 hrs by broth dilution method
Outline: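 Microdilution trays following the CLSI standard, with two-fold serial dilutions in supplemented broth suited to H. influenzae. DMF stocks at 5 mg/ml. Inoculum prepared from a turbidity-adjusted direct colony suspension to about 5 × 10⁴ CFU/well final. Incubated at 35 °C for 16–22 h. MIC is the lowest concentration giving complete (99%) growth inhibition.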

Streptococcus pyogenes [6] = assay: Antibacterial activity against efflux-mediated macrolide-resistance Streptococcus pyogenes after 16 to 22 hrs by broth microdilution method; outline: as §3

SMILES	MIC (Staphylococcus aureus)	MIC (Streptococcus pyogenes [1])	MIC (Streptococcus pneumoniae [2])	MIC (Moraxella catarrhalis)	MIC (Escherichia coli)	MIC (Streptococcus pyogenes [3])	MIC (Streptococcus pneumoniae [4])	MIC (Streptococcus pneumoniae [5])	MIC (Enterococcus faecalis)	MIC (Haemophilus influenzae)	MIC (Streptococcus pyogenes [6])
CC[C@H]1OC(=O)[C@H](C)[C@@H](O[C@H]2C[C@@](C)(OC)[C@@H](O)[C@H](C)O2)[C@H](C)[C@@H](O[C@@H]2O[C@H](C)C[C@H](N(C)C)[C@H]2O)[C@](C)(O)C[C@@H](C)CN(CCCN(CCC#N)C(=S)NCCCc2ccccc2)[C@H](C)[C@@H](O)[C@]1(C)O	1 µg/mL (≈ 0.978 µM)	≤ 0.125 µg/mL	32 µg/mL (≈ 31.3 µM)	4 µg/mL (≈ 3.91 µM)	16 µg/mL (≈ 15.6 µM)	8 µg/mL (≈ 7.82 µM)	32 µg/mL (≈ 31.3 µM)	≤ 0.125 µg/mL	16 µg/mL (≈ 15.6 µM)	4 µg/mL (≈ 3.91 µM)	16 µg/mL (≈ 15.6 µM)
CC[C@H]1OC(=O)[C@H](C)[C@@H](O[C@H]2C[C@@](C)(OC)[C@@H](O)[C@H](C)O2)[C@H](C)[C@@H](O[C@@H]2O[C@H](C)C[C@H](N(C)C)[C@H]2O)[C@](C)(O)C[C@@H](C)CN(CCCN(CCC#N)C(=S)Nc2ccccc2)[C@H](C)[C@@H](O)[C@]1(C)O	2 µg/mL (≈ 2.04 µM)	≤ 0.125 µg/mL	> 64 µg/mL	4 µg/mL (≈ 4.08 µM)	> 64 µg/mL	32 µg/mL (≈ 32.6 µM)	32 µg/mL (≈ 32.6 µM)	≤ 0.125 µg/mL	> 64 µg/mL	16 µg/mL (≈ 16.3 µM)	32 µg/mL (≈ 32.6 µM)
CC[C@H]1OC(=O)[C@H](C)[C@@H](O[C@H]2C[C@@](C)(OC)[C@@H](O)[C@H](C)O2)[C@H](C)[C@@H](O[C@@H]2O[C@H](C)C[C@H](N(C)C)[C@H]2O)[C@](C)(O)C[C@@H](C)CN(CCCN(CCC#N)C(=O)NC(C)c2cccc3ccccc23)[C@H](C)[C@@H](O)[C@]1(C)O (stereo partly specified)	2 µg/mL (≈ 1.92 µM)	≤ 0.125 µg/mL	16 µg/mL (≈ 15.3 µM)	0.5 µg/mL (≈ 0.48 µM)	32 µg/mL (≈ 30.7 µM)	8 µg/mL (≈ 7.67 µM)	32 µg/mL (≈ 30.7 µM)	≤ 0.125 µg/mL	16 µg/mL (≈ 15.3 µM)	2 µg/mL (≈ 1.92 µM)	8 µg/mL (≈ 7.67 µM)
CC[C@H]1OC(=O)[C@H](C)[C@@H](O[C@H]2C[C@@](C)(OC)[C@@H](O)[C@H](C)O2)[C@H](C)[C@@H](O[C@@H]2O[C@H](C)C[C@H](N(C)C)[C@H]2O)[C@](C)(O)C[C@@H](C)CN(CCCN(CCC#N)C(=O)Nc2ccccc2)[C@H](C)[C@@H](O)[C@]1(C)O	1 µg/mL (≈ 1.04 µM)	≤ 0.125 µg/mL	> 64 µg/mL	4 µg/mL (≈ 4.15 µM)	32 µg/mL (≈ 33.2 µM)	16 µg/mL (≈ 16.6 µM)	32 µg/mL (≈ 33.2 µM)	≤ 0.125 µg/mL	32 µg/mL (≈ 33.2 µM)	8 µg/mL (≈ 8.3 µM)	32 µg/mL (≈ 33.2 µM)
CC[C@H]1OC(=O)[C@H](C)[C@@H](O[C@H]2C[C@@](C)(OC)[C@@H](O)[C@H](C)O2)[C@H](C)[C@@H](O[C@@H]2O[C@H](C)C[C@H](N(C)C)[C@H]2O)[C@](C)(O)C[C@@H](C)CN(CCCN(CCC#N)C(=S)Nc2cccc3ccccc23)[C@H](C)[C@@H](O)[C@]1(C)O	4 µg/mL (≈ 3.88 µM)	≤ 0.125 µg/mL	64 µg/mL (≈ 62.1 µM)	4 µg/mL (≈ 3.88 µM)	8 µg/mL (≈ 7.76 µM)	32 µg/mL (≈ 31.1 µM)	16 µg/mL (≈ 15.5 µM)	≤ 0.125 µg/mL	32 µg/mL (≈ 31.1 µM)	8 µg/mL (≈ 7.76 µM)	32 µg/mL (≈ 31.1 µM)
CC[C@H]1OC(=O)[C@H](C)[C@@H](O[C@H]2C[C@@](C)(OC)[C@@H](O)[C@H](C)O2)[C@H](C)[C@@H](O[C@@H]2O[C@H](C)C[C@H](N(C)C)[C@H]2O)[C@](C)(O)C[C@@H](C)CN(CCCN(CCC#N)C(=S)NCc2ccccc2)[C@H](C)[C@@H](O)[C@]1(C)O	1 µg/mL (≈ 1.01 µM)	≤ 0.125 µg/mL	64 µg/mL (≈ 64.4 µM)	1 µg/mL (≈ 1.01 µM)	16 µg/mL (≈ 16.1 µM)	16 µg/mL (≈ 16.1 µM)	16 µg/mL (≈ 16.1 µM)	≤ 0.125 µg/mL	32 µg/mL (≈ 32.2 µM)	4 µg/mL (≈ 4.02 µM)	8 µg/mL (≈ 8.05 µM)
CC[C@H]1OC(=O)[C@H](C)[C@@H](O[C@H]2C[C@@](C)(OC)[C@@H](O)[C@H](C)O2)[C@H](C)[C@@H](O[C@@H]2O[C@H](C)C[C@H](N(C)C)[C@H]2O)[C@](C)(O)C[C@@H](C)CN(CCCN(CCC#N)C(=O)NCCc2ccccc2)[C@H](C)[C@@H](O)[C@]1(C)O	4 µg/mL (≈ 4.03 µM)	≤ 0.125 µg/mL	> 64 µg/mL	16 µg/mL (≈ 16.1 µM)	> 64 µg/mL	32 µg/mL (≈ 32.2 µM)	64 µg/mL (≈ 64.5 µM)	≤ 0.125 µg/mL	64 µg/mL (≈ 64.5 µM)	32 µg/mL (≈ 32.2 µM)	64 µg/mL (≈ 64.5 µM)
CC[C@H]1OC(=O)[C@H](C)[C@@H](O[C@H]2C[C@@](C)(OC)[C@@H](O)[C@H](C)O2)[C@H](C)[C@@H](O[C@@H]2O[C@H](C)C[C@H](N(C)C)[C@H]2O)[C@](C)(O)C[C@@H](C)CN(CCCN(CCC#N)C(=O)NCc2ccccc2)[C@H](C)[C@@H](O)[C@]1(C)O	2 µg/mL (≈ 2.04 µM)	≤ 0.125 µg/mL	64 µg/mL (≈ 65.4 µM)	0.5 µg/mL (≈ 0.511 µM)	8 µg/mL (≈ 8.18 µM)	16 µg/mL (≈ 16.4 µM)	16 µg/mL (≈ 16.4 µM)	≤ 0.125 µg/mL	32 µg/mL (≈ 32.7 µM)	4 µg/mL (≈ 4.09 µM)	8 µg/mL (≈ 8.18 µM)
CC[C@H]1OC(=O)[C@H](C)[C@@H](O[C@H]2C[C@@](C)(OC)[C@@H](O)[C@H](C)O2)[C@H](C)[C@@H](O[C@@H]2O[C@H](C)C[C@H](N(C)C)[C@H]2O)[C@](C)(O)C[C@@H](C)CN(CCCN(CCC#N)C(=S)NCCc2ccccc2)[C@H](C)[C@@H](O)[C@]1(C)O	1 µg/mL (≈ 0.992 µM)	≤ 0.125 µg/mL	64 µg/mL (≈ 63.5 µM)	2 µg/mL (≈ 1.98 µM)	16 µg/mL (≈ 15.9 µM)	8 µg/mL (≈ 7.93 µM)	32 µg/mL (≈ 31.7 µM)	≤ 0.125 µg/mL	32 µg/mL (≈ 31.7 µM)	4 µg/mL (≈ 3.97 µM)	16 µg/mL (≈ 15.9 µM)
CC[C@H]1OC(=O)[C@H](C)[C@@H](O[C@H]2C[C@@](C)(OC)[C@@H](O)[C@H](C)O2)[C@H](C)[C@@H](O[C@@H]2O[C@H](C)C[C@H](N(C)C)[C@H]2O)[C@](C)(O)C[C@@H](C)CN(CCCN(CCC#N)C(=O)Nc2ccc3ccccc3c2)[C@H](C)[C@@H](O)[C@]1(C)O	1 µg/mL (≈ 0.986 µM)	≤ 0.125 µg/mL	32 µg/mL (≈ 31.5 µM)	1 µg/mL (≈ 0.986 µM)	32 µg/mL (≈ 31.5 µM)	16 µg/mL (≈ 15.8 µM)	16 µg/mL (≈ 15.8 µM)	≤ 0.125 µg/mL	16 µg/mL (≈ 15.8 µM)	2 µg/mL (≈ 1.97 µM)	8 µg/mL (≈ 7.89 µM)
CC[C@H]1OC(=O)[C@H](C)[C@@H](O[C@H]2C[C@@](C)(OC)[C@@H](O)[C@H](C)O2)[C@H](C)[C@@H](O[C@@H]2O[C@H](C)C[C@H](N(C)C)[C@H]2O)[C@](C)(O)C[C@@H](C)CN(C)[C@H](C)[C@@H](O)[C@]1(C)O [AZITHROMYCIN]	0.5 µg/mL (≈ 0.668 µM)	≤ 0.125 µg/mL	64 µg/mL (≈ 85.4 µM)	≤ 0.125 µg/mL	2 µg/mL (≈ 2.67 µM)	8 µg/mL (≈ 10.7 µM)	8 µg/mL (≈ 10.7 µM)	≤ 0.125 µg/mL	8 µg/mL (≈ 10.7 µM)	1 µg/mL (≈ 1.34 µM)	4 µg/mL (≈ 5.34 µM)
